From PubChem BioAssay
Shown are actives, neighbours in structure and some others; about 4.9% of the full set was active somewhere.
NPY-Y2 PAM-ag: human NPY-Y2 potentiation or agonism, primary screen; P49146; cells expressing NPY-Y2, potentiator/agonist read-out; activation, % at 3.6 µM; 220,000 tested, 0.45% active; in the data active means activation above about 27%;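 further: cells stimulated with NPY near EC25 plus isoproterenol at EC100; 0% = vehicle plus submaximal agonist and 100% = vehicle plus saturating agonist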
RAM inhibit: blocks the yeast RAM network; 190,000 tested, 1.8% active; inhibition, % at 50 µM; S. cerevisiae dse1pr::URA3 reporter, 5-FOA growth OD615, 2 d; analog-sensitive cbk1-as2 kinase mutant strain;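 active means inhibition above a set limit, 3 SD over mean compound inhibition, cut at about 8.4% in these data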;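 further: 0% = DMSO-only wells with no growth and 100% = 10 µM 1-NA-PP1 full growth; inhibition rescues growth on 5-FOA so higher OD means more RAM inhibition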
WT yeast gro inh: growth inhibition of WT yeast, mitochondrial fusion screen; AID 1362; 190,000 tested, 2.1% active; mitochondrial fusion phenotypic screen, WT strain; inhibition, % at 10 µM; in the data active means inhibition above about 58%; tested in S. cerevisiae
NPY-Y2 antag: blocks the human neuropeptide Y Y2 receptor | P49146 | inhibition, % at 2.7 µM | NPY-Y2 expressing cells, antagonist mode | 140,000 tested, 0.99% active; in the data active means inhibition above about 17%;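 further: 0% = vehicle with agonist challenge and 100% = reference antagonist with challenge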
NPY-Y1 PAM-ag: potentiators or agonists of human neuropeptide Y receptor Y1; AID 1304; P25929; NPY-Y1 expressing cells, potentiator/agonist activation; activation, % at 3.6 µM; 220,000 tested, 0.37% active; in the data active means activation above about 33%, passing the limit was not always enough;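 further: cells stimulated with NPY at EC10 then isoproterenol at EC100; 0% = low agonist plus stimulus and 100% = saturating agonist plus stimulus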
Target sequence (P25929 whole entry, looked up): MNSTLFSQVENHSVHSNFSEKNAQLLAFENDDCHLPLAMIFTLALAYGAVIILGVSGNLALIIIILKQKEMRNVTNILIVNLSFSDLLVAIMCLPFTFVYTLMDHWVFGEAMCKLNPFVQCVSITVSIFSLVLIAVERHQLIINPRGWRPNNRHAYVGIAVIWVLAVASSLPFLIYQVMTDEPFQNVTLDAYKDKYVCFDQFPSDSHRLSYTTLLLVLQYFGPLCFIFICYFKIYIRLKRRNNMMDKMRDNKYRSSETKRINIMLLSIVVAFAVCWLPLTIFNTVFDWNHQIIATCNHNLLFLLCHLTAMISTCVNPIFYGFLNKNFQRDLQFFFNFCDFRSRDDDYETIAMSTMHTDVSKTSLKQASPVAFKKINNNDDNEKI
NPY-Y1 antag: NPY-Y1 (human) receptor antagonism | 200,000 tested, 1% active | inhibition, % at 3.6 µM | P25929 | HEK293-CNG Y1 cells, membrane potential fluorescence; NPY at EC95, then isoproterenol | AID 1040;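 active means inhibition above the campaign mean inhibition of all tested compounds plus 3 SD, cut at about 20% in these data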;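 further: 0% = DMSO wells given NPY plus isoproterenol and 100% = isoproterenol alone without NPY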
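material = HEK293 cells with Y1 receptor plus CNG channel | also added = NPY 25 nM then isoproterenol 1 µM plus Ro 20-1724 25 µM | schedule = dye 3 h, compound 60 min room temperature, stimulation 45 min | measured by = membrane potential fluorescence | benchmarks = high control isoproterenol alone, low control NPY with isoproterenol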
RAM 5-FOA: RAM network inhibitors in efflux-deficient yeast; shares compounds with RAM inhibit; S. cerevisiae efflux-deficient reporter strain, 5-FOA growth OD615, 2 days; max inhibition, %; 1,200 tested, under 10 active; AID 1305; call rule not given here;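 further: plate controls were vehicle for no effect and reference inhibitor for full effect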
An asterisk follows results filed as active; · = not tested or not shown.

SMILES	NPY-Y2 PAM-ag	RAM inhibit	WT yeast gro inh	NPY-Y2 antag	NPY-Y1 PAM-ag	NPY-Y1 antag	RAM 5-FOA
CCOc1ccccc1NC(=O)C(NCCN(C)C)c1ccccc1 (configuration not stated)	-2	1	5	·	-16	11	·
Cc1[nH]c2ccccc2c1/C=C/C(=O)c1ccncc1	11	·	·	·	18	·	·
CCc1cc2c(=O)n(Cc3ccco3)c(SCc3c(C)noc3C)nc2s1	-24	13*	32	9	-10	4	7
CCSC1=C(C#N)C2(CCCCC2)C(C#N)=C(N)N1	16	2	-5	-1	32	0	·
COC(=O)c1c(NC(NC(C)=O)C(Cl)(Cl)Cl)sc2c1CCCC2 (configuration not stated)	8	4	51	1	-12	4	·
CCCC1S/C(=N/N=C/c2ccc(C)cc2)N(Cc2ccc(OC)cc2)C1=O (configuration not stated)	-8	12*	5	9	14	1	5
CCC(C)N1C(=O)/C(=C/c2c(NCCCOC(C)C)nc3c(C)cccn3c2=O)SC1=S (configuration not stated)	-10	18*	16	1	-17	5	3
N#Cc1nc(-c2ccc(OCc3ccccc3)cc2)oc1NCc1ccco1	-2	16*	7	1	-9	2	4
Cc1ccccc1N(CC(=O)Nc1ccccc1C(=O)O)S(C)(=O)=O	-11	2	·	-1	-11	-1	·
O=C(Nc1cc(Sc2nc3ccccc3s2)cc([N+](=O)[O-])c1)c1ccccc1	15	5	22	-1	-20	0	·
O=c1c(/C=N/O)coc2ccc3ccccc3c12	8	23*	-14	1	6	4	1
CO/N=C(\c1nonc1N)N1CCN(c2ccc([N+](=O)[O-])cc2Cl)CC1	10	2	6	2	-11	14	·
Cc1ccc(S(=O)(=O)NCCC(c2ccccc2)c2ccco2)cc1 (configuration not stated)	1	14*	31	3	10	2	3
Cc1cc(SC(C)C(=O)Nc2ncc(Cl)cc2Cl)nc2ccccc12 (configuration not stated)	14	12*	10	4	-7	1	2
CCN(Cc1ccccc1)c1ccc(/C=C(\C#N)c2ccccn2)cc1	14	17*	11	3	37	6	10
O=C(O)C(Cc1ccccc1-c1ccccc1)C(=O)O	13	·	·	·	17	·	·
CCOC(=O)CC(=O)CSc1nc(N)c(C#N)c(-c2ccc(Cl)cc2)c1C#N	1	13*	-35	-5	7	-3	3
CCCCOc1ccc(/C=C/C(=O)Nc2ccc([N+](=O)[O-])cc2C)cc1	3	8	8	-2	-28	1	·
CCc1ccccc1N1CCN(S(=O)(=O)c2cc(OC)ccc2OC)CC1	14	13*	51	1	16	5	2
CCCOc1ccc(/C=C/C(=O)Nc2ccc([N+](=O)[O-])cc2)cc1	8	13*	12	-1	9	-5	3
O=C(CC12CC3CC(CC(C3)C1)C2)NC(=S)NCc1ccco1	-12	15*	73*	·	-6	14	3
CC1CN(S(=O)(=O)c2cccc(-c3csc(-c4ccccc4)n3)c2)CC(C)O1 (configuration not stated)	11	5	34	4	-4	0	·
Cn1cccc1C(=O)OCc1cc(Cl)cc2c1OCOC2	9	12*	-1	10	-16	13	4
CCN(CC)S(=O)(=O)c1cccc(-c2nnc(SCc3nc4ccccc4s3)o2)c1	6	15*	8	14	-12	7	3
Fc1ccc(C2=Nn3c(nnc3-c3ccco3)SC2)cc1	-4	·	·	·	0	·	·
SMILES	NPY-Y2 PAM-ag	RAM inhibit	WT yeast gro inh	NPY-Y2 antag	NPY-Y1 PAM-ag	NPY-Y1 antag	RAM 5-FOA
COC(=O)c1ccccc1NC(=O)c1ccc(COc2ccc3c(c2)CCC3)cc1	5	14*	-15	9	-11	0	5
CCCCc1ccc(N=N/C(C(=O)Nc2ccccc2OC)=C(/C)O)cc1	-6	20*	-7	-1	-7	0	8
CCc1nnc(NC(=O)c2cc(-c3ccccn3)nc3ccccc23)s1	0	0	7	·	-11	2	·
CCCCOc1cccc(C(=O)NC(=S)Nc2cccc(C(F)(F)F)c2)c1	-6	13*	51	6	-14	0	3
O=C(COc1ccc2c(c1)C(=O)CC1(CCCCC1)O2)NCc1ccccc1	-38	12*	-33	6	-6	18	2
COc1ccc2[nH]c(C(=O)N(Cc3ccccn3)Cc3ccccn3)cc2c1	7	·	·	·	13	·	·
Cc1ccc(S(=O)(=O)n2cc(C=O)c3ccccc32)cc1	17	·	·	·	26	·	·
COc1ccc(CN2C(=O)c3ccccc3C(/C=N\OCc3ccc(C)cc3)C2=O)cc1 (configuration not stated)	6	14*	-12	1	5	1	4
Cc1ccc(SCCC(=O)Nc2ccc(Br)c(C)c2)cc1	-17	1	42	6	-30	14	·
O=C(COc1ccc(Cl)cc1Cl)N1CCN(c2ccccn2)CC1	2	0	12	·	-9	3	·
O=C1/C(=C\c2ccc3c(c2)OCO3)CCC/C1=C/c1ccc2c(c1)OCO2	8	8	-2	9	-4	-1	·
C=CCn1c(N)cc(=O)nc1SCC(=O)Nc1ccccc1C(N)=O	-4	2	-6	·	7	17	·
COCCCNC(=S)N1CCCN(c2nc3c(C)c(C)ccc3cc2C#N)CC1	-19	16*	69*	·	-33	2	2
COc1cc(C)c(Cl)c(C)c1S(=O)(=O)NC1CC(C)(C)NC(C)(C)C1	10	1	4	·	18	2	·
COc1ccc(/C=N/OCC(=O)NC(c2ccccc2)c2ccccc2)c(OC)c1	-9	12*	46	7	-11	8	3
CCOC(=O)c1c(C)[nH]c(C)c1C(=O)COC(=O)/C=C/c1ccc(Cl)cc1	0	12*	74*	1	1	16	1
CCOc1[nH]n(-c2ccc(Cl)cc2)c(=O)c1C=NCC(=O)OC	1	4	-4	·	5	1	·
COc1cccc(-c2nnc(SCC(=O)Nc3ccc(OC)c(OC)c3)n2N)c1	10	12*	-5	2	-12	0	3
COc1cccc(C(=O)C2CCCN(C(=O)c3cccc(C#CC(C)(C)O)c3)C2)c1 (configuration not stated)	8	1	-7	·	1	0	·
CC(C)c1nnc(SCC(=O)NCc2ccco2)n1C	-1	0	-8	1	12	-4	·
COc1ccc(OC)c(/C=C/C(=O)OCC(=O)Nc2cccc(Oc3ccccc3)c2)c1	-15	13*	0	6	-37	6	3
